According to ChEMBL document CHEMBL2157866, “Virtual screening and computational optimization for the discovery of covalent prolyl oligopeptidase inhibitors with activity in human cells” (J Med Chem, 2012):
Active and inactive are the calls of the source. The rule behind the calls is not given here.

Key:
[1] = biological target: Dipeptidyl peptidase 4 (Homo sapiens) (UniProt P27487); experiment: Inhibition DPP4 in human LN18 cell extracts using Gly-Pro-AMC substrate at 100 uM incubated for 30 mins by fluorimetric assay
Procedure, shortened: (§1)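 Cells grown to confluence in DMEM with 4.5 g/L glucose (10% FCS for HCEC, 5% FCS for glioblastoma lines), then lysed in PBS with 0.1% Triton X-100. Inhibitor (methanol stock diluted in water) preincubated 5–10 min at room temperature in duplicate wells. Gly-Pro-AMC added at 10 μM final; fluorescence increase (ex/em 360/460 nm) read for 30 min at 37 °C.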

[2] = biological target: Dipeptidyl peptidase 4 (Homo sapiens) (UniProt P27487); experiment: Inhibition DPP4 in human LN229 cell extracts using Gly-Pro-AMC substrate at 100 uM incubated for 30 mins by fluorimetric assay; procedure, shortened: as §1
[3] = biological target: Dipeptidyl peptidase 4 (Homo sapiens) (UniProt P27487); experiment: Inhibition DPP4 in human LNZ308 cell extracts using Gly-Pro-AMC substrate at 100 uM incubated for 30 mins by fluorimetric assay; procedure, shortened: as §1
[4] = biological target: Dipeptidyl peptidase 4 (Homo sapiens) (UniProt P27487); experiment: Inhibition DPP4 in human HCEC cell extracts using Gly-Pro-AMC substrate at 100 uM incubated for 30 mins by fluorimetric assay; procedure, shortened: as §1
[5] = biological target: T1, Prolyl endopeptidase (Homo sapiens) (UniProt P48147); experiment: Inhibition of POP in human LN18 cell extracts using Cbz-Gly-Pro-AMC substrate at 100 uM incubated for 30 mins by fluorimetric assay
T1 sequence (whole entry): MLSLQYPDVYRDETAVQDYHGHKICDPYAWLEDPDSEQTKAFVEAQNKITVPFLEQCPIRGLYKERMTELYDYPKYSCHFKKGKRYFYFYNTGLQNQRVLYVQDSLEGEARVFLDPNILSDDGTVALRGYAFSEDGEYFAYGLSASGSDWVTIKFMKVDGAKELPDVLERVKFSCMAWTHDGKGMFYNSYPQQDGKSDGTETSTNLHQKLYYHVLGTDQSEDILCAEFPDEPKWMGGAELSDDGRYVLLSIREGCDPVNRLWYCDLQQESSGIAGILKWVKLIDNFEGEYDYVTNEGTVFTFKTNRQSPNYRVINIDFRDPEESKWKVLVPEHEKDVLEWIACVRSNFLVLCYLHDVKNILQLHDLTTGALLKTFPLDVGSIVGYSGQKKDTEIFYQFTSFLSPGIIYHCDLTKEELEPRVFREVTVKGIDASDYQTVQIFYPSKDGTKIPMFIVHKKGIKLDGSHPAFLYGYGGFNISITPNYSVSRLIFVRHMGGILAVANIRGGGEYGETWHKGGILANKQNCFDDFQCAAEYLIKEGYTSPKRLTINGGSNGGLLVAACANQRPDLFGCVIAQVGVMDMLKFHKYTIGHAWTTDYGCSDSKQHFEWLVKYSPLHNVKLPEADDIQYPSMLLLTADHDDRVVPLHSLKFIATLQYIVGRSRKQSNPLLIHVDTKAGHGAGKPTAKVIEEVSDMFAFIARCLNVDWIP
Procedure, shortened: (§2)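 Confluent monolayers (DMEM, 4.5 g/L glucose; 10% FCS for HCEC, 5% FCS for LN18/LN229/LNZ308) lysed in PBS containing 0.1% Triton X-100. Inhibitor preincubated 5–10 min at room temperature in duplicate wells. Z-Gly-Pro-AMC added at 10 μM final; fluorescence (ex/em 360/460 nm) recorded over 30 min at 37 °C. IC50 taken from residual activity plotted against decreasing inhibitor concentrations.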

[6] = biological target: T1, Prolyl endopeptidase (Homo sapiens); experiment: Inhibition of POP in human HCEC cell extracts using Cbz-Gly-Pro-AMC substrate at 100 uM incubated for 30 mins by fluorimetric assay; procedure, shortened: as §2
[7] = biological target: T1, Prolyl endopeptidase (Homo sapiens); experiment: Inhibition of POP in human LN229 cell extracts using Cbz-Gly-Pro-AMC substrate at 100 uM incubated for 30 mins by fluorimetric assay; procedure, shortened: as §2
[8] = biological target: T1, Prolyl endopeptidase (Homo sapiens); experiment: Inhibition of POP in human LNZ308 cell extracts using Cbz-Gly-Pro-AMC substrate at 100 uM incubated for 30 mins by fluorimetric assay; procedure, shortened: as §2
[9] = biological target: T1, Prolyl endopeptidase (Homo sapiens); experiment: Inhibition of POP in intact human LN18 cells using Cbz-Gly-Pro-AMC substrate at 100 uM incubated for 30 mins by fluorimetric assay; type: cell-based
Procedure, shortened: (§3)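 Intact confluent monolayers kept in PBS pH 7.2–7.4 without detergent, in duplicate wells. Inhibitor added 5–10 min at room temperature before Z-Gly-Pro-AMC at 10 μM final. Fluorescence increase (ex/em 360/460 nm) followed for 30 min at 37 °C. IC50 obtained by plotting residual activity against inhibitor concentration.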

[10] = biological target: T1, Prolyl endopeptidase (Homo sapiens); experiment: Inhibition of POP in intact human LN229 cells using Cbz-Gly-Pro-AMC substrate at 100 uM incubated for 30 mins by fluorimetric assay; type: cell-based; procedure, shortened: as §3
[11] = biological target: T1, Prolyl endopeptidase (Homo sapiens); experiment: Inhibition of POP in intact human LNZ308 cells using Cbz-Gly-Pro-AMC substrate at 100 uM incubated for 30 mins by fluorimetric assay; type: cell-based; procedure, shortened: as §3
[12] = biological target: T1, Prolyl endopeptidase (Homo sapiens); experiment: Inhibition of POP in intact human HCEC cells using Cbz-Gly-Pro-AMC substrate at 100 uM incubated for 30 mins by fluorimetric assay; type: cell-based; procedure, shortened: as §3
[13] = biological target: Prolyl endopeptidase FAP (Homo sapiens) (UniProt Q12884); experiment: Inhibition at human recombinant FAPalpha at 100 uM
Procedure, shortened: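 Recombinant human FAPα diluted in PBS with 1 mg/mL BSA. Setup as for cell extracts: inhibitor preincubated 5–10 min at room temperature, then Z-Gly-Pro-AMC at 10 μM final. AMC fluorescence (ex/em 360/460 nm) recorded for 30 min at 37 °C.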

Chain of Dipeptidyl peptidase 4 (Homo sapiens) (P27487 whole entry, looked up): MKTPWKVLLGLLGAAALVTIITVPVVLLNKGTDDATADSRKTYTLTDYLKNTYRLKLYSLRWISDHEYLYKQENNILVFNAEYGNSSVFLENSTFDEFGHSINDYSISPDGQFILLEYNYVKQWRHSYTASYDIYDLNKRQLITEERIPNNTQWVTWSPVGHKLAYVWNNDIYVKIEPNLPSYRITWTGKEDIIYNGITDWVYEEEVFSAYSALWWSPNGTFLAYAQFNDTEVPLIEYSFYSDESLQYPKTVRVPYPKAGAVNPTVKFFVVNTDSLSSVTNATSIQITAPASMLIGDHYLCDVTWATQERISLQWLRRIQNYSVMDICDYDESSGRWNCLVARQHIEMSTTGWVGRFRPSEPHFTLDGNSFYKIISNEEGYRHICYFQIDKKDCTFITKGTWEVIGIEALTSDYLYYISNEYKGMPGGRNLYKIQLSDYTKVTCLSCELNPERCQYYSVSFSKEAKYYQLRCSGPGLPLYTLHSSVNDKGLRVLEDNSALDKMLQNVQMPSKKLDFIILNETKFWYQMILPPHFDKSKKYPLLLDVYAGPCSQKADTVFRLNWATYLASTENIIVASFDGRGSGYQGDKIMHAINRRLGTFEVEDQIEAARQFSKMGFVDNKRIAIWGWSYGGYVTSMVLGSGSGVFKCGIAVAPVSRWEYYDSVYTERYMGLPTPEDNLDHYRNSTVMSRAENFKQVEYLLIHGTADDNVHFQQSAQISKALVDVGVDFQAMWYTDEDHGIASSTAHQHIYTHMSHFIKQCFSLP
Chain of Prolyl endopeptidase FAP (Homo sapiens) (Q12884 whole entry): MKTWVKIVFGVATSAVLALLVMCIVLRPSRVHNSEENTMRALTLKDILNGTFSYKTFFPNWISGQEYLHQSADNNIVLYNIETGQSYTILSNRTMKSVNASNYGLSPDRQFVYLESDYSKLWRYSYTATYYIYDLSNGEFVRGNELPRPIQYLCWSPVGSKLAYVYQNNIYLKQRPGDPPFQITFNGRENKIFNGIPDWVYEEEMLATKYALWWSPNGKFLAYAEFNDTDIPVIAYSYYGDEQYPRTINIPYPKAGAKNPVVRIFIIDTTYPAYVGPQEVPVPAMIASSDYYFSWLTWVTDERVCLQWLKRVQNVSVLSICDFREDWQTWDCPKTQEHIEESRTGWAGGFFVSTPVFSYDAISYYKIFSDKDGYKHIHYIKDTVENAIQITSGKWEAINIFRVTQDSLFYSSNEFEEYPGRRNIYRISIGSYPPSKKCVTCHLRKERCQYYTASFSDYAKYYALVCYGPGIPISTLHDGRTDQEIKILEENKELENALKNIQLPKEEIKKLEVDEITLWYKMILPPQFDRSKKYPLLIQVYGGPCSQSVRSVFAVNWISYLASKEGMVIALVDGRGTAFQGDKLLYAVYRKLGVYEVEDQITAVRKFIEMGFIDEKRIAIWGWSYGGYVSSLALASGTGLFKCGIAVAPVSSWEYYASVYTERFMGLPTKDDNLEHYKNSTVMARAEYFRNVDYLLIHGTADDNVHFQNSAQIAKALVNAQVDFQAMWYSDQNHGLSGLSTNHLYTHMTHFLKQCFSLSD

| Compound | inhibition [1] | inhibition [2] | inhibition [3] | inhibition [4] | inhibition [5] [%] | inhibition [6] [%] | inhibition [7] [%] | inhibition [8] [%] | inhibition [9] | inhibition [10] | inhibition [11] | inhibition [12] | inhibition [13] [%] |
| --- | --- | --- | --- | --- | --- | --- | --- | --- | --- | --- | --- | --- | --- |
| O=C(NCc1ccccc1)c1ccccc1C(=O)N1CCCCC1 | inactive | inactive | inactive | inactive | > 50 | > 50 | > 50 | > 50 | inactive | inactive | inactive | inactive | – |
| N#C[C@@H]1CCCN1C(=O)c1cccc2c1C(=O)N(Cc1ccccc1)C2 | inactive | inactive | inactive | inactive | – | – | – | – | – | – | – | – | 28 |
| O=C(c1cccc2c1C(=O)N(Cc1ccccc1)C2)N1CCCC1 | inactive | inactive | inactive | inactive | – | – | – | – | – | – | – | – | 11 |
| N#C[C@@H]1CCCN1C(=O)c1ccccc1C(=O)NCc1ccccc1 | inactive | inactive | inactive | inactive | – | – | – | – | – | – | – | – | 34 |
| O=C(NCc1ccccc1)c1ccccc1C(=O)N1CCCC1 | inactive | inactive | inactive | inactive | – | – | – | – | > 50% | > 50% | > 50% | > 50% | – |
